Source: ChEMBL document CHEMBL1127554, “Design, synthesis, and study of 9-substituted ellipticine and 2-methylellipticinium analogues as potential CNS-selective antitumor agents” (1994)

Experiments:
Tumor Cell line [1] = test: LC50 was given In vitro as -50% percent growth (PG), measured as concentration of compound required to inhibit disease oriented human tumor cell line panels; Value ranges from 16.98->100; format: functional; settings: read-out: LC50 (the source's name)
Procedure, shortened: (§1)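 Human tumor cell line panel tested in vitro. Percent growth (PG) plotted against log drug concentration to give dose-response curves. LC50 is the concentration where PG equals -50%; GI50 and TGI are taken at +50% and 0%. Values are means across the full panel, with values beyond the tested limits (> or <) included in the mean.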

Tumor Cell line [2] = test: TGI was measured In vitro as the ratio of the mean activity for all non-CNS tumor cell lines over the mean activity of the CNS tumor subpanel (eight cell lines); format: functional, Homo sapiens
Procedure, shortened: (§2)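 Ratio of the mean activity (μM) over all non-CNS tumour cell lines (ca. 40-50 lines) to the mean activity (μM) of the CNS subpanel (eight lines). Activity was taken from PG vs log concentration curves: GI50 at PG +50%, TGI at PG 0%.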

Tumor Cell line [3] = test: GI50 was measured In vitro as the ratio of the mean activity for all non-CNS tumor cell lines over the mean activity of the CNS tumor subpanel (eight cell lines); format: functional, Homo sapiens; procedure, shortened: as §2
Tumor Cell line [4] = test: LC50 was given in vitro as -50% percent growth (PG), measured as concentration of compound required to inhibit disease oriented human tumor cell line panels; Value ranges from 5.50->100; format: functional; settings: read-out: LC50 (the source's name); procedure, shortened: as §1
Tumor Cell line [5] = test: GI50 was given in vitro as +50% percent growth (PG), measured as concentration of compound required to inhibit disease oriented human tumor cell line panels; Value ranges from 1.58-11.22; format: functional
Procedure, shortened: (§3)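 Human tumour cell line panel; percent growth plotted against log drug concentration to give dose-response curves. GI50 is the concentration giving PG +50%, and TGI the concentration giving PG 0%. Values are mean inhibitory concentrations over the entire panel. PG values at either limit (> or <) are included in the mean.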

Tumor Cell line [6] = test: TGI was given in vitro as 0% percent growth (PG), measured as concentration of compound required to inhibit disease oriented human tumor cell line panels; Value ranges from 2.95-54.95; format: functional; procedure, shortened: as §3
[7] = TGI was measured in vitro as the ratio of the mean activity for all non-CNS tumor cell lines over the mean activity of the CNS tumor subpanel (eight cell lines); format: functional; procedure, shortened: as §2
[8] = GI50 was measured in vitro as the ratio of the mean activity for all non-CNS tumor cell lines over the mean activity of the CNS tumor subpanel (eight cell lines); format: functional; procedure, shortened: as §2
[9] = LC50 was measured in vitro as the ratio of the mean activity for all non-CNS tumor cell lines over the mean activity of the CNS tumor subpanel (eight cell lines); format: functional
Procedure, shortened: (§4)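 Same PG dose-response panel. LC50 (μM) is averaged separately over the non-CNS lines (ca. 40-50 lines) and the CNS subpanel (eight lines). The ratio is the non-CNS mean divided by the CNS mean.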

Tumor Cell line [10] = test: LC50 was given In vitro as -50% percent growth (PG), measured as concentration of compound required to inhibit disease oriented human tumor cell line panels; Value ranges from 4.68-100; format: functional; settings: read-out: LC50 (the source's name); procedure, shortened: as §1
Tumor Cell line [11] = test: LC50 was measured In vitro as the ratio of the mean activity for all non-CNS tumor cell lines over the mean activity of the CNS tumor subpanel (eight cell lines); format: functional, Homo sapiens; procedure, shortened: as §4
Tumor Cell line [12] = test: GI50 was given In vitro as +50% percent growth (PG), measured as concentration of compound required to inhibit disease oriented human tumor cell line panels; Value ranges from 0.62-2.95; format: functional; procedure, shortened: as §3
Tumor Cell line [13] = test: LC50 was given In vitro as -50% percent growth (PG), measured as concentration of compound required to inhibit disease oriented human tumor cell line panels; Value ranges from 4.09->100; format: functional; settings: read-out: LC50 (the source's name); procedure, shortened: as §1
Tumor Cell line [14] = test: TGI was given In vitro as 0% percent growth (PG), measured as concentration of compound required to inhibit disease oriented human tumor cell line panels; Value ranges from 2-5.50; format: functional; procedure, shortened: as §3
Tumor Cell line [15] = test: LC50 was given In vitro as -50% percent growth (PG), measured as concentration of compound required to inhibit disease oriented human tumor cell line panels; Value ranges from 7.94->100; format: functional; settings: read-out: LC50 (the source's name)
Tumor Cell line [16] = test: GI50 was given In vitro as +50% percent growth (PG), measured as concentration of compound required to inhibit disease oriented human tumor cell line panels; Value ranges from 0.43->100; format: functional
Tumor Cell line [17] = test: TGI was given In vitro as 0% percent growth (PG), measured as concentration of compound required to inhibit disease oriented human tumor cell line panels; Value ranges from 3.47->100; format: functional
Tumor Cell line [18] = test: LC50 was given In vitro as -50% percent growth (PG), measured as concentration of compound required to inhibit disease oriented human tumor cell line panels; format: functional; settings: read-out: LC50 (the source's name); procedure, shortened: as §1
Tumor Cell line [19] = test: GI50 was given In vitro as +50% percent growth (PG), measured as concentration of compound required to inhibit disease oriented human tumor cell line panels; Value ranges from 0.51-12.88; format: functional; procedure, shortened: as §3
Tumor Cell line [20] = test: LC50 was given In vitro as -50% percent growth (PG), measured as concentration of compound required to inhibit disease oriented human tumor cell line panels; Value ranges from 22.91->55; format: functional; settings: read-out: LC50 (the source's name); procedure, shortened: as §1
Tumor Cell line [21] = test: LC50 was given In vitro as -50% percent growth (PG), measured as concentration of compound required to inhibit disease oriented human tumor cell line panels; Value ranges from 8.13->76; format: functional; settings: read-out: LC50 (the source's name); procedure, shortened: as §1
Tumor Cell line [22] = test: GI50 was given In vitro as +50% percent growth (PG), measured as concentration of compound required to inhibit disease oriented human tumor cell line panels; Value ranges from 1.38-15.14; format: functional; procedure, shortened: as §3
Tumor Cell line [23] = test: TGI was given In vitro as 0% percent growth (PG), measured as concentration of compound required to inhibit disease oriented human tumor cell line panels; Value ranges from 3.24-37.15; format: functional; procedure, shortened: as §3
Tumor Cell line [24] = test: GI50 was given In vitro as +50% percent growth (PG), measured as concentration of compound required to inhibit disease oriented human tumor cell line panels; Value ranges from 0.060->100; format: functional
Tumor Cell line [25] = test: LC50 was given In vitro as -50% percent growth (PG), measured as concentration of compound required to inhibit disease oriented human tumor cell line panels; Value ranges from 3.02->100; format: functional; settings: read-out: LC50 (the source's name)
Tumor Cell line [26] = test: TGI was given In vitro as 0% percent growth (PG), measured as concentration of compound required to inhibit disease oriented human tumor cell line panels; Value ranges from 0.68->100; format: functional; procedure, shortened: as §3

Cc1c2cc[n+](C)cc2c(C)c2c1[nH]c1ccc(Oc3ccccc3)cc12.[I-]
CC50 (Tumor Cell line [1]): > 93.3 µM
TGI ratio (Tumor Cell line [2]): 2.06
GI50 ratio (Tumor Cell line [3]): 3.05

Cc1c2ccncc2c(C)c2c1[nH]c1ccc(OC(C)(C)C)cc12
CC50 (Tumor Cell line [4]): > 32.4 µM
GI50 (Tumor Cell line [5]): 2.57 µM
TGI (Tumor Cell line [6]): 7.24 µM
TGI ratio [7]: 1.17
GI50 ratio [8]: 1.1
LC50 ratio [9]: 0.98 µM

CCOc1ccc2[nH]c3c(C)c4ccncc4c(C)c3c2c1
CC50 (Tumor Cell line [10]): > 8.32 µM
TGI ratio (Tumor Cell line [2]): 1.32
GI50 ratio (Tumor Cell line [3]): 0.89
LC50 ratio (Tumor Cell line [11]): 1.7

Cc1c2ccncc2c(C)c2c1[nH]c1ccc(OCC(F)(F)F)cc12
GI50 (Tumor Cell line [12]): 1.58 µM
CC50 (Tumor Cell line [13]): > 8.13 µM
TGI (Tumor Cell line [14]): 3.24 µM
TGI ratio (Tumor Cell line [2]): 0.73
GI50 ratio (Tumor Cell line [3]): 0.63
LC50 ratio (Tumor Cell line [11]): 0.74

CC(=O)[O-].Cc1c2cc[n+](C)cc2c(C)c2c1[nH]c1ccc(OC(C)C)cc12
CC50 (Tumor Cell line [15]): > 66.1 µM
GI50 (Tumor Cell line [16]): > 3.8 µM
TGI (Tumor Cell line [17]): > 23.4 µM
TGI ratio (Tumor Cell line [2]): 2.09
GI50 ratio (Tumor Cell line [3]): 2.99

CC(=O)[O-].Cc1c2cc[n+](C)cc2c(C)c2c1[nH]c1ccc(O)cc12 [ELLIPTINIUM ACETATE]
CC50 (Tumor Cell line [18]): > 100 µM
TGI ratio (Tumor Cell line [2]): 9.34
GI50 ratio (Tumor Cell line [3]): 6.28

Cc1c2cc[n+](C)cc2c(C)c2c1[nH]c1ccc(O)c(OCC(F)(F)F)c12.[I-]
GI50 (Tumor Cell line [19]): 2.24 µM
CC50 (Tumor Cell line [20]): > 50.1 µM
TGI ratio (Tumor Cell line [2]): 3.89
GI50 ratio (Tumor Cell line [3]): 5.65
LC50 ratio (Tumor Cell line [11]): 1.35

Cc1c2ccncc2c(C)c2c1[nH]c1ccc(O)c(OCC(F)(F)F)c12
CC50 (Tumor Cell line [21]): > 42.7 µM
GI50 (Tumor Cell line [22]): 5.89 µM
TGI (Tumor Cell line [23]): 15.8 µM
TGI ratio (Tumor Cell line [2]): 0.98
GI50 ratio (Tumor Cell line [3]): 1.07

CCOc1ccc2[nH]c3c(C)c4cc[n+](C)cc4c(C)c3c2c1.[I-]
GI50 (Tumor Cell line [24]): > 1.17 µM
CC50 (Tumor Cell line [25]): > 55 µM
TGI (Tumor Cell line [26]): > 12 µM
TGI ratio (Tumor Cell line [2]): 9.54
GI50 ratio (Tumor Cell line [3]): 7.9
